Screening results deposited in PubChem by Johns Hopkins Ion Channel Center.
Hits are enriched below; roughly 3.1% of the tested compounds scored in any of these assays.
KCNK9 block – KCNK9 potassium channel inhibitors, primary screen, HEK293 cells, thallium flux; actives 1.2% (n = 310,000); AID 488922, 2010; B-score at 10 µM; FluxOR thallium flux fluorescence; active compounds read low;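 active = ratio B-score over 3 SD below the library mean, with starting fluorescence within 5 SD of its mean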;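 note: negative B-score means less thallium flux so channel inhibition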
KCNQ1 pot – potentiators or activators of KCNQ1 channel, primary screen, cell-based, thallium flux, high-throughput | CHO-K1 KCNQ1, thallium flux FluxOR fluorescence; active compounds read high | Potassium voltage-gated channel subfamily KQT member 1 (Homo sapiens), P51787 | AID 2648, 2010 | actives 0.35% (n = 310,000) | B-score at 10 µM;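 active = fluorescence ratio B-score, a plate-corrected score, at least three library SD, with initial intensity B-score within 5 SD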
Target sequence (P51787 whole entry, looked up): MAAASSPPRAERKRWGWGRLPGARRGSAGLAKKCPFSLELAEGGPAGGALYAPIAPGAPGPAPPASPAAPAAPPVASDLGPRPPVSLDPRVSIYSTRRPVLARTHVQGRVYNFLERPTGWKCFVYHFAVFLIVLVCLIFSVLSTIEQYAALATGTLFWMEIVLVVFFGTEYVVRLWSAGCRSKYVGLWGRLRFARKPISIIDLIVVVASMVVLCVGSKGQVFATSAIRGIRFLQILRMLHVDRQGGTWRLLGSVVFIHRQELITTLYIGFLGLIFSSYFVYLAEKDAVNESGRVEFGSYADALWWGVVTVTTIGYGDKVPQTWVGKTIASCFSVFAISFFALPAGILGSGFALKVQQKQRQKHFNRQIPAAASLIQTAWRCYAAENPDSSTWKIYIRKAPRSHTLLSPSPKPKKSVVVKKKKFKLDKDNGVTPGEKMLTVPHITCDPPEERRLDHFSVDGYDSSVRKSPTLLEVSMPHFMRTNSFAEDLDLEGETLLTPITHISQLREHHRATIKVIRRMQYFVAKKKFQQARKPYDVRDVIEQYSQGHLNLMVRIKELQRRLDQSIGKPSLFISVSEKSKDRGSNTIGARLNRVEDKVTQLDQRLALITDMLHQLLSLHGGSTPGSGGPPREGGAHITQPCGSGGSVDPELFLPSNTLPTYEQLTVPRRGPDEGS
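Assay system: stable KCNQ1 CHO-K1 line; medium: assay buffer, equal DMSO in all wells; timing: 90 min dye loading and 20 min compound exposure, both at room temperature; technique: kinetic FluxOR thallium fluorescence, 10-s 1-Hz baseline, 110-s post-stimulus read; read-out basis: B score of baseline-normalized fluorescence ratio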
hERG rescue – hERG rescue from dofetilide block, primary screen, cell-based, CHO-hERG, FluxOR thallium flux, dofetilide IC70; Voltage-gated inwardly rectifying potassium channel KCNH2 (Homo sapiens), Q12809; dofetilide IC70 present; activation (rescue from dofetilide block), less the hit threshold, % at 10 µM; actives 0.51% (n = 310,000);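 active = activation above the mean of controls blocked by dofetilide plus 5 SD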;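 note: thallium influx through hERG after potassium depolarization seen as dye fluorescence rise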
KCNQ1 block – inhibitors of human KCNQ1 channel, primary screen, cell-based, thallium flux, high-throughput. Potassium voltage-gated channel subfamily KQT member 1 (Homo sapiens), P51787. actives 1.3% (n = 310,000). B-score at 10 µM. AID 2642, 2010. CHO-K1 KCNQ1, FluxOR thallium flux fluorescence; active compounds read high;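 active = compounds whose thallium flux B-score, printed positive for inhibition, exceeds three library SD while starting fluorescence stays within three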;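 note: channel opened by potassium depolarization with thallium stimulus after 20 min compound exposure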
KCNK3 inh – human KCNK3 channel inhibitors, primary screen, CHO cells, FluxOR thallium flux, B-score; Potassium channel subfamily K member 3 (Homo sapiens), O14649; B-score at 10 µM; AID 602410, 2012; actives 0.84% (n = 340,000); FluxOR fluorescence; active compounds read low;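 active = B-score under library mean minus 4 SD, starting fluorescence ratio at most library mean plus 5 SD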;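 note: more negative B-score means stronger inhibition of thallium flux through KCNK3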
KCNK9 inh conf – KCNK9 potassium channel inhibitors, confirmation, HEK293 cells, thallium flux, duplicate. AID 492992, 2010. shares compounds with KCNK9 block. actives 43% (n = 4,900). inhibition, % at 10 µM. FluxOR thallium flux fluorescence;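 active = thallium signal inhibited by more than 5 SD of the compound-free buffer control wells, on both duplicate plates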;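 note: 0% = assay buffer control wells without compound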
Kir21 sel – mouse Kir2.1 channel inhibition, confirmation, selectivity assay for KCNK9 modulator project, cell-based, HEK293, thallium flux. shares compounds with KCNK9 block. Kir2.1 cells, FluxOR thallium flux fluorescence. AID 492993, 2010. inhibition, % at 10 µM. actives 4% (n = 4,900);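 active = thallium signal drop more than 5 SD beyond the mean of the no-compound control wells, seen in both duplicate plates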;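 note: signal is fluorescence rise after thallium addition divided by baseline fluorescence; plate controls were assay buffer only for no effect and full block by chlorpromazine control for full effect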
KCNK9 uninduced – thallium flux in non-induced HEK293 cells, confirmation, counter-screen for KCNK9 inhibitor project, cell-based, second counter screen, non-induced KCNK9-HEK293 | actives 40% (n = 4,900) | FluxOR thallium flux | inhibition, % at 10 µM | shares compounds with KCNK9 block;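 active = thallium signal drop beyond 5 SD of the untreated control mean, on both duplicate plates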;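 note: plate controls were buffer only IC0 wells for no effect and SID17386958 at its maximal inhibitory level for full effect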
Numbers without * were called inactive; i = inactive; x = no result given.

SMILES	KCNK9 block	KCNQ1 pot	hERG rescue	KCNQ1 block	KCNK3 inh	KCNK9 inh conf	Kir21 sel	KCNK9 uninduced
O=C(OCC(=O)N1CCc2ccccc21)c1n[nH]c(=O)c2ccccc12	x	x	x	x	i	x	x	x
CCOC(=O)C1=C(C)N(c2ccc(OC)cc2)C(=O)/C1=C\c1cccs1	i	i	-3.9	i	i	x	x	x
CCCCn1c(N)c(N(CC)C(=O)c2cc(CC)c(C)s2)c(=O)[nH]c1=O	i	i	-7.7	i	i	x	x	x
C=CCOc1ccc(/C=C2\SC(=S)N(C(C(=O)O)c3ccccc3)C2=O)cc1 (centres undefined)	i	i	-22.5	i	i	i	i	i
O=C1C(Cc2ccccc2)Nc2ncnc(N3CCc4ccccc4C3)c2N1Cc1ccc(Cl)cc1 (centres undefined)	-10.1*	i	-10.9	i	i	45.5%*	i	36.0%*
O=S(=O)(c1ccc(OC(F)(F)F)cc1)N1CCCC(c2ccccc2)C1 (centres undefined)	-11.1*	i	-3.5	i	i	i	i	i
Cc1cc(C)c2sc(N(CCCN(C)C)C(=O)c3ccc(S(=O)(=O)N4CCc5ccccc5C4)cc3)nc2c1	i	i	-8.6	i	i	x	x	x
COc1cccc(NC(=O)N2CCCC2C(=O)NC2CCCC2)c1 (centres undefined)	i	i	-3.0	i	i	x	x	x
COc1ccccc1-n1c2nc3ccccc3nc2c2c(=O)n(-c3cc(C)cc(C)c3)cnc21	-8.47*	i	-10.3	i	i	i	i	25.0%*
COc1cccc(COC(=O)C2CCN(S(=O)(=O)c3ccc(C)cc3C)CC2)c1OC	i	i	-11.9	i	i	i	i	i
Cn1nnnc1SCC(=O)Nc1cc(S(=O)(=O)N2CCCC2)ccc1Cl	i	i	-12.8	i	i	x	x	x
Cc1cc(C)c2[nH]c(C(=O)N3CCC(n4nccc4NC(=O)C4CC4)CC3)c(C)c2c1	i	i	-8.3	i	i	x	x	x
CC1(C)O[C@@H]2[C@H](O1)[C@@H](CO)O[C@H]2n1ccc(=O)[nH]c1=O	x	x	x	x	i	x	x	x
CCOC(=O)C1=C(CSc2nc(-c3ccccc3)ccc2C#N)OC(N)=C(C#N)C1c1ccccc1 (centres undefined)	-12.7*	i	-11.7	i	i	47.0%*	i	38.0%*
c1ccc2sc(SCSc3nc4ccccc4s3)nc2c1	-12.8*	i	-9.0	i	i	72.0%*	i	38.5%*
O=C(COC(=O)c1cc(-c2ccccc2)nc2ccccc12)Nc1ccc2c(c1)OCO2	i	i	-5.6	i	i	x	x	x
CN(Cc1cc(-c2ccccc2)on1)C(=O)c1cc(COc2c(F)cccc2F)on1	-12.7*	i	-18.6	i	i	66.5%*	i	29.5%*
C#CCOCCOCCOCCNc1nc(N2CCN(C(=O)[C@H](CCCCN)n3cc(CN)nn3)CC2)nc(N2CCN(C(=O)[C@H](CCCN=C(N)N)n3cc(C(N)[C@H](C)CC)nn3)CC2)n1 (some centres undefined)	x	x	x	x	i	x	x	x
COc1cc(/C=C2\SC(=S)N(CCC(=O)Nc3ccccn3)C2=O)cc(OC)c1OC	-8.26*	i	-11.7	i	i	i	i	i
CCOC(=O)c1c(NC(=O)CCc2ccc(CC)o2)sc(C)c1C	i	i	-18.7	i	i	i	i	24.0%*
O=C1/C(=C/c2cccc(F)c2)SC(=S)N1NS(=O)(=O)c1ccccc1	i	i	-2.0	i	i	i	i	i
CCc1noc(C)c1C(=O)N1CCN(S(=O)(=O)c2c(C)c(C)cc(C)c2C)CC1	i	i	-9.3	i	i	x	x	x
CCOc1ccc(OCCOC(=O)C2CCN(S(=O)(=O)c3ccc(C)c(C)c3)CC2)cc1	i	i	-12.7	i	i	i	i	i
C[C@H](NC(=O)C1CCN(S(=O)(=O)c2ccccc2)CC1)C(=O)NCc1ccccn1	i	i	-11.5	i	i	x	x	x
CCOc1ccc2c(c1)-c1c(ssc1=S)C(C)(C)N2C(=O)CSC1=NCCS1	-13.2*	i	-17.1	i	i	70.0%*	i	33.5%*
SMILES	KCNK9 block	KCNQ1 pot	hERG rescue	KCNQ1 block	KCNK3 inh	KCNK9 inh conf	Kir21 sel	KCNK9 uninduced
COc1ccc(NC(=O)c2cc3sccc3n2Cc2ccc(F)cc2)cc1OC	-12.2*	i	-9.1	i	i	57.0%*	i	30.5%*
Cc1ccccc1CC1(CO)CCCN(C(=O)c2cccc(Cl)c2)C1 (centres undefined)	i	i	-18.7	i	i	i	i	23.5%*
CC1(C)NC(=O)N(CC(=O)N2CCCC(C(F)(F)F)C2)C1=O (centres undefined)	i	i	-15.5	i	i	x	x	x
Cc1cccc(C)c1NC(=O)CNC(=O)C(C)NC(C)c1ccccc1Br (centres undefined)	x	x	x	x	i	x	x	x
FC(F)(F)c1nnc(-c2ccccc2)nc1Oc1ccc(Cl)cc1Cl	i	i	-8.9	11*	i	i	i	i
CCc1nc(SCC(=O)Nc2ccccc2OC)c2c(C)c(C)sc2n1	i	i	-10.8	i	i	x	x	x
CCCCn1c(N)c(N(CC(C)C)C(=O)CSc2ccccc2C)c(=O)[nH]c1=O	i	i	-11.9	i	i	x	x	x
O=S(=O)(c1ccc(Cl)cc1)N1CCN(c2ncnc3sccc23)CC1	x	x	x	x	i	x	x	x
Cc1ccc2oc(C(=O)N(C)Cc3ccc(C)o3)c(C)c2c1	i	i	-6.9	i	i	i	i	25.0%*
Cc1cc(C)n2c(Nc3ccc4c(c3)OCCO4)c(-c3ccccc3)nc2n1	-11.4*	i	-18.3	i	i	39.0%*	i	28.5%*
Cc1nn(-c2ccccc2)c(Cl)c1/C=N/Nc1nc2ccccc2n1C	i	i	-10.9	i	i	i	i	i
CCc1nc(SCC(=O)N2CC(=O)Nc3ccccc32)c2c(C)c(C)sc2n1	i	i	-11.0	i	i	x	x	x
